From ChEMBL document CHEMBL4257549, “Design, synthesis and biological evaluation of benzimidazole-rhodanine conjugates as potent topoisomerase II inhibitors” (Medchemcomm, 2018)
The source made the active and inactive calls. The rule behind the calls is not given here.

Columns and labels:
[1] = species: Homo sapiens; assay: Inhibition of human topoisomerase 2-mediated pBR322 DNA relaxation at 100 uM after 30 mins by agarose gel electrophoresis
[2] = species: Homo sapiens; assay: Poison activity at human topoisomerase 2 assessed as transformation of supercoiled pBR322 DNA to linear pBR322 DNA at 100 uM after 6 mins by agarose gel electrophoresis
[3] = tested on: A549; assay: Cytotoxicity against human A549 cells after 48 hrs by MTT assay; format: functional, cell-based; conditions: A549, 48 h
Method in brief: (§1)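 Cells seeded at 5000 per well, left overnight, then exposed to compound at 0–50 μM for 48 h. MTT (20 μL of 2.5 mg mL−1) added for a further 4 h at 37 °C, formazan dissolved in DMSO, absorbance read at 570 nm. Quadruplicate wells, N > 2 determinations, mean IC50 taken as the concentration reducing cell number to 50%.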

[4] = tested on: PC-3; assay: Cytotoxicity against human PC3 cells after 48 hrs by MTT assay; format: functional, cell-based; conditions: PC-3, 48 h; method in brief: as §1
[5] = tested on: MDA-MB-231; assay: Cytotoxicity against human MDA-MB-231 cells after 48 hrs by MTT assay; format: functional, cell-based; conditions: MDA-MB-231, 48 h; method in brief: as §1
[6] = species: Homo sapiens; assay: Inhibition of human topoisomerase 2-mediated pBR322 DNA relaxation at 20 uM after 30 mins by agarose gel electrophoresis
[7] = tested on: HeLa; assay: Cytotoxicity against human HeLa cells after 48 hrs by MTT assay; format: functional, cell-based; method in brief: as §1
[8] = tested on: Raji; assay: Cytotoxicity against human Raji cells after 48 hrs by MTT assay; format: functional, cell-based; method in brief: as §1
[9] = tested on: HL-60; assay: Cytotoxicity against human HL60 cells after 48 hrs by MTT assay; format: functional, cell-based; conditions: HL-60, 48 h; method in brief: as §1
[10] = species: Homo sapiens; assay: Inhibition of human topoisomerase 2-mediated pBR322 DNA relaxation at 10 uM after 30 mins by agarose gel electrophoresis
[11] = target: T1, DNA topoisomerase 1 (Homo sapiens) (UniProt P11387); assay: Inhibition of topoisomerase 1 (unknown origin)-mediated pBR322 DNA relaxation at 50 uM after 30 mins by agarose gel electrophoresis
T1 sequence (whole entry): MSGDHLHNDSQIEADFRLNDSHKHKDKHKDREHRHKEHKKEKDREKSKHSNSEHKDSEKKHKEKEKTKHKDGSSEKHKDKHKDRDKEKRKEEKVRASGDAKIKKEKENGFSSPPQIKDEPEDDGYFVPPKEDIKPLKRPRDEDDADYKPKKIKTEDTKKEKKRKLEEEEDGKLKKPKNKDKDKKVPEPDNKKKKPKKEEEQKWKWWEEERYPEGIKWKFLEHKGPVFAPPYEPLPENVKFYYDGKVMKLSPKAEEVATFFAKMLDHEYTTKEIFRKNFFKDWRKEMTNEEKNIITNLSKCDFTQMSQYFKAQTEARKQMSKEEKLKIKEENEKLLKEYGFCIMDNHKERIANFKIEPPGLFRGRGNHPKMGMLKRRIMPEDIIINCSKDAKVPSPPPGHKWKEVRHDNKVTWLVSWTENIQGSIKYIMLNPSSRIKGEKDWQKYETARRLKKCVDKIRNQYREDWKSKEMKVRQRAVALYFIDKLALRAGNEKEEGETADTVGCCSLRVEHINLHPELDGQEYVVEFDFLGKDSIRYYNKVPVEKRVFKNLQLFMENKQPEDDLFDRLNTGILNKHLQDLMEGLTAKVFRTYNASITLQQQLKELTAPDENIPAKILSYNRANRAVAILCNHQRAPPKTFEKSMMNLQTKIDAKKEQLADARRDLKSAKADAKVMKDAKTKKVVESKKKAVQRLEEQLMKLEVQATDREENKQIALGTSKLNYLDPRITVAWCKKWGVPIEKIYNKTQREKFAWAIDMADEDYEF
Method in brief: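 Topo I relaxation of pBR322 with compound at 30 min, 37 °C, camptothecin positive control. Stopped with SDS/bromophenol blue/glycerol dye, run on 1% agarose in TAE for 1.5 h, Ged Red stained, UV visualized.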

[12] = species: Homo sapiens; assay: Poison activity at human topoisomerase 2 assessed as […] at 50 uM after 6 mins by agarose gel electrophoresis
[13] = tested on: DNA; assay: Induction of Escherichia coli pBR322 DNA intercalation assessed as transformation of topoisomerase1-relaxed pBR322 DNA in to supercoiled DNA at 50 uM preincubated for 10 mins followed by topoisomerase-1 addition and measured after 30 mins by agarose gel electrophoresis method; format: nucleic-acid assay
Method in brief: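 Unwinding: pBR322 first relaxed by Topo I in buffer (50 mM Tris-HCl pH 7.5, 50 mM KCl, 10 mM MgCl2, 0.5 mM DTT, 0.1 mM EDTA, 30 μg/mL BSA). 0.1 μg relaxed DNA preincubated with compound 10 min at room temperature, then Topo I (1 U) added, 30 min at 37 °C. Phenol-chloroform stop, SDS/EDTA added, agarose electrophoresis in TAE, UV imaging.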

[14] = species: Homo sapiens; assay: Inhibition of catalytic activity of human topoisomerase 2 assessed as decrease in levels of linear pBR322 DNA trapped by etoposide at 50 uM after 6 mins by agarose gel electrophoresis
[15] = species: Homo sapiens; assay: Inhibition of human topoisomerase 2-mediated pBR322 DNA relaxation at 50 uM after 30 mins by agarose gel electrophoresis
Method in brief: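 Relaxation of 200 ng supercoiled pBR322 by 1 U Topo II (TopoGEN) in 20 μL buffer: 50 mM Tris-HCl pH 8.0, 150 mM NaCl, 10 mM MgCl2, 2 mM ATP, 0.5 mM DTT, 30 μg/mL BSA. Incubated 30 min at 37 °C, stopped with sarcosyl/glycerol dye. Products run on 1% agarose in TAE (1.5 h, 75 V), Ged Red stained, UV imaged; etoposide positive control.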

[16] = tested on: DNA; assay: Induction of Escherichia coli pBR322 DNA intercalation assessed as transformation of topoisomerase1-relaxed pBR322 DNA in to supercoiled DNA at 5 uM preincubated for 10 mins followed by topoisomerase-1 addition and measured after 30 mins by agarose gel electrophoresis method; format: nucleic-acid assay
Method in brief: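 0.1 μg relaxed DNA incubated with compound 10 min at room temperature, then Topo I (1 U) added, 37 °C for 30 min. Stopped with phenol-chloroform and SDS/EDTA. Products resolved on agarose gel in TAE and imaged under UV.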

SMILES	inhibition [1]	Activity [2]	IC50 [3] [µM]	IC50 [4] [µM]	IC50 [5] [µM]	inhibition [6]	IC50 [7] [µM]	IC50 [8] [µM]	IC50 [9] [µM]	inhibition [10]	inhibition [11]	Activity [12]	Activity [13]	inhibition [14]	inhibition [15]	Activity [16]
COc1cc([C@@H]2c3cc4c(cc3[C@@H](O[C@@H]3O[C@@H]5CO[C@@H](C)O[C@H]5[C@H](O)[C@H]3O)[C@H]3COC(=O)[C@H]23)OCO4)cc(OC)c1O [ETOPOSIDE]	Active	Active	2.46	13.2	30.3	Active	28.6	1.21	0.58							
O=C(O)CN1C(=O)/C(=C/c2nc3ccccc3n2Cc2ccccc2F)SC1=S			2.67	1.86	0.33	Active	0.64	1.23	0.21	Active	inactive	inactive	inactive	Active		
O=C(O)CN1C(=O)/C(=C/c2nc3ccc(F)cc3n2Cc2ccccc2F)SC1=S			> 50	> 50	> 50	Active	> 50	22.4	5.23	Active	inactive				Active	
COc1ccc2nc(/C=C3\SC(=S)N(CC(=O)O)C3=O)n(Cc3ccccc3F)c2c1			36.2	> 50	22.4	Active	28.1	12.3	6.44	Active	inactive				Active	
Cc1ccc(Cn2c(/C=C3\SC(=S)N(CC(=O)O)C3=O)nc3ccccc32)cc1			3.22	2.64	1.04	Active	1.28	0.96	0.54	Active	inactive	inactive	inactive	Active		
Cc1ccc(Cn2c(/C=C3\SC(=S)N(CC(=O)O)C3=O)nc3cc(Cl)ccc32)cc1			38.6	26.7	13.7	Active	21.4	20.9	2.72	Active	inactive				Active	
O=C(O)CN1C(=O)/C(=C/c2nc3cc(Cl)ccc3n2Cc2ccccc2F)SC1=S			5.64	3.48	1.67	Active	9.52	2.78	0.87	Active	inactive				Active	
Cc1ccc(Cn2c(/C=C3\SC(=S)N(CC(=O)O)C3=O)nc3cc(F)ccc32)cc1			13.8	10.2	6.55	Active	2.38	3.28	1.17	Active	inactive				Active	
O=C(O)CN1C(=O)/C(=C/c2nc3ccccc3n2CC(=O)c2ccc(Cl)cc2)SC1=S			9.85	6.45	1.12	Active	27.3	3.18	2.43	Active	inactive					
O=C(O)CN1C(=O)/C(=C/c2nc3ccc(Cl)cc3n2Cc2ccccc2F)SC1=S			26.9	17.3	9.57	Active	7.62	8.87	5.23	Active	inactive				Active	
COc1ccc2c(c1)nc(/C=C1\SC(=S)N(CC(=O)O)C1=O)n2Cc1ccc(C)cc1			5.68	3.64	1.22	Active	1.82	1.79	0.77	Active	inactive				Active	
Cc1ccc(Cn2c(/C=C3\SC(=S)N(CC(=O)O)C3=O)nc3ccc(F)cc32)cc1			9.64	5.82	3.86	Active	3.92	2.44	1.69	Active	inactive				Active	
CC[n+]1c(-c2ccccc2)c2cc(N)ccc2c2ccc(N)cc21																Active
O=C(O)CN1C(=O)/C(=C/c2nc3ccccc3n2Cc2ccc(F)c(F)c2)SC1=S			13.4	5.97	3.76	Active	16	7.25	2.74	Active	inactive				Active	
